The values that follow come from ChEMBL document CHEMBL1135941, “Synthesis and biological activity of the new 5-fluorocytosine derivatives, 5'-deoxy-N-alkyloxycarbonyl-5-fluorocytosine-5'-carboxylic acid” (Bioorg Med Chem Lett, 2002).

Broadly, the IC50 is the concentration at which inhibition is half-maximal. Higher therefore signals a need for much substance. The LD50 is the dose expected to kill half of the subjects tested. The term ILS denotes how much longer treated animals lived than controls. Read a high ILS as a large benefit in survival.

≈ marks a conversion by molar mass, not a printed value. Where “and” joins values, the source holds several entries; their conditions need not be identical. Identical values can stand only once.

The subject of data set [1] is A549. Description: Inhibitory concentration of compound for cytotoxicity against […] human lung cells was determined. The data set is classed as functional, cell-based. In short, it runs like this: (§1)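 MTT cytotoxicity assay on human cancer cell lines: A549 (lung), SK-OV-3 (ovarian), HCT15 (colon) and SK-MEL-2 (melanoma). Cells were incubated with compound for 3 days before the MTT read-out. Activity is reported as IC50 in μg/mL.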

Data set [2] in a line: Toxicity by oral administration of single dose in mice. The note with it: mouse, in vivo.
Data set [3] concerns SK-OV-3. In words: Inhibitory concentration of compound for cytotoxicity against SK-OV-3 human ovarian cells was determined. Format: functional, cell-based. Put shortly:
as §1

Data set [4] deals with HCT-15. In words: Inhibitory concentration of compound for cytotoxicity against HCT15 human colon cells was determined. The data set is classed as functional, cell-based. Put shortly: as §1
The subject of data set [5] is SK-MEL-2. In words: Inhibitory concentration of compound for cytotoxicity against SK-MEL-2 human melanoma cells was determined. The data set is classed as functional, cell-based. Put shortly:
as §1

For data set [6], the system named is Mus musculus. In words: In vivo mean survival time of L1210 leukemic BDF1 mice when compound (0.67 mmol/kg/day) was administered orally.
A short description of data set [7]: Toxicity by oral administration of single dose in mice for 21 days. The note with it: mouse, in vivo, 504 h.
Data set [8] has as its system Mus musculus. In words: In vivo mean survival time of L1210 leukemic BDF1 mice when compound (0.016 mmol/kg/day) was administered orally.
For data set [9], the system named is Mus musculus. Description: In vivo mean survival time of L1210 leukemic BDF1 mice when compound (0.0032 mmol/kg/day) was administered orally.
Data set [10] has as its system Mus musculus. In words: Percent increase in life span of L1210 leukemic BDF1 mice when compound (0.15 nmol/kg/day) was administered intravenously. Format: functional.
Data set [11] concerns Mus musculus. Description: In vivo mean survival time of L1210 leukemic BDF1 mice when compound (0.23 nmol/kg/day) was administered intravenously. Format: functional.

`C#CCOC(=O)Nc1nc(=O)n(C2O[C@H](C(=O)O)[C@@H](O)[C@H]2O)cc1F` (stereo partly specified): the IC50 in data set [1] was found to be 0.005 mg/L (≈ 0.014 µM); in [3] it was 0.005 mg/L (≈ 0.014 µM); in data set [4], 0.04 mg/L (≈ 0.112 µM); in [5], 0.007 mg/L (≈ 0.0196 µM). In data set [2], this compound registered an LD50 of 12 mg/kg.
With `CCCCCOC(=O)Nc1nc(=O)n(C2O[C@H](C(=O)O)[C@@H](O)[C@H]2O)cc1F` (stereo partly specified), the IC50 in data set [1] came out at 0.17 mg/L (≈ 0.437 µM); in data set [3], 0.03 mg/L (≈ 0.0771 µM); in data set [4], 0.12 mg/L (≈ 0.308 µM); in [5], 0.03 mg/L (≈ 0.0771 µM). The same compound had an MST in data set [6] of 11.3 days.
On to `O=C(Nc1nc(=O)n(C2O[C@H](C(=O)O)[C@@H](O)[C@H]2O)cc1F)Oc1ccccc1` (stereo partly specified), for which the IC50 came out at 0.55 mg/L (≈ 1.39 µM) in data set [1], 0.12 mg/L (≈ 0.304 µM) in [3], 0.39 mg/L (≈ 0.987 µM) in data set [4] and 0.1 mg/L (≈ 0.253 µM) in [5].
For `O=C(Nc1nc(=O)n(C2O[C@H](C(=O)O)[C@@H](O)[C@H]2O)cc1F)OCc1ccccc1` (stereo partly specified) the same measures were 0.37 mg/L (≈ 0.904 µM), 0.07 mg/L (≈ 0.171 µM), 0.17 mg/L (≈ 0.415 µM) and 0.1 mg/L (≈ 0.244 µM).
For `CCOC(=O)Nc1nc(=O)n(C2O[C@H](C(=O)O)[C@@H](O)[C@H]2O)cc1F` (stereo partly specified) the same measures were 0.49 mg/L (≈ 1.41 µM), 0.16 mg/L (≈ 0.461 µM), 0.47 mg/L (≈ 1.35 µM) and 0.16 mg/L (≈ 0.461 µM).
For `C=CCOC(=O)Nc1nc(=O)n(C2O[C@H](C(=O)O)[C@@H](O)[C@H]2O)cc1F` (stereo partly specified), the IC50 in [1] amounted to 0.04 mg/L (≈ 0.111 µM); in [3] it was 0.008 mg/L (≈ 0.0223 µM); in [4], 0.032 mg/L (≈ 0.0891 µM); in [5] it was 0.008 mg/L (≈ 0.0223 µM). For the same compound, the LD50 came out at 650 mg/kg in [2] and 22 mg/kg/day in [7]. The MST in [8] came out at 24.8 days; in data set [9], 22.1 days.
`O=c1[nH]cc(F)c(=O)[nH]1` [FLUOROURACIL]: the IC50 in data set [1] was 0.26 mg/L (≈ 2 µM); in data set [3] it was 0.03 mg/L (≈ 0.231 µM); in data set [4], 0.11 mg/L (≈ 0.846 µM); in [5], 0.63 mg/L (≈ 4.84 µM). Besides, the ILS in data set [10] was 87.5% and 62.5%. Further, the MST in data set [11] was 16.5 days and 14.3 days.
